Measurements pooled from the literature.
Protocols differ between the studies behind these lines. In brackets after ≈: the same amount, converted by molar mass.

SMILES	tested on	assay	system	conditions	measurement	result
CC[C@H](C)[C@@H]([C@@H](CC(=O)N1CCC[C@H]1[C@H](OC)[C@@H](C)C(=O)N[C@H](C)[C@@H](O)c1ccccc1)OC)N(C)C(=O)[C@@H](NC(=O)[C@@H](NC)C(C)C)C(C)C	Daudi	cell growth or viability, CCK-8	–	–	IC50	0.00185 µM
O=C1CCP(=[Se])(c2ccccc2)CC1	HaCaT	cell growth or viability, MTT	–	72 h	IC50	> 100 µM
C#Cc1ccc(C=NNC(=O)c2ccc(COCCC)cc2)c(O)c1	Cryptococcus neoformans	microbial growth, broth dilution	–	pH 7.4	MIC80	0.015 µg/mL (≈ 0.0446 µM)
COc1cnc(OC)n2nc(NS(=O)(=O)c3c(OCC(F)F)cccc3C(F)(F)F)nc12	HaCaT	cell growth or viability, CCK-8	–	6.25 µM, 72 h	inhibition	0.85%
S=P1(C2CCCCC2)CCCCC1	HaCaT	cell growth or viability, MTT	–	72 h	IC50	> 100 µM
C#Cc1cccc(O)c1C=NNC(=O)c1ccc(COC)cc1	Cryptococcus neoformans	microbial growth, broth dilution	–	pH 7.4	MIC80	0.06 µg/mL (≈ 0.195 µM)
O=C1CCP(c2ccccc2)CC1	HaCaT	cell growth or viability, MTT	–	72 h	IC50	73.3 µM
C#Cc1ccc(C=NNC(=O)c2ccc(Br)cc2)c(O)c1	Cryptococcus neoformans	microbial growth, broth dilution	–	pH 7.4	MIC80	0.03 µg/mL (≈ 0.0874 µM)
O=C/C=C/c1ccccc1	Bacillus subtilis	microbial growth, well diffusion	MTCC121	1000 µg/mL, 18 h	inhibition zone	8 mm
CC[C@H](C)C[C@H](C)CCCCCCCCC(=O)N[C@H]1C[C@@H](O)[C@@H](NCCN)NC(=O)[C@@H]2[C@@H](O)CCN2C(=O)[C@H]([C@H](O)CCN)NC(=O)[C@H]([C@H](O)[C@@H](O)c2ccc(O)cc2)NC(=O)[C@@H]2C[C@@H](O)CN2C(=O)[C@H]([C@@H](C)O)NC1=O	Nakaseomyces glabratus	microbial killing, broth dilution	ATCC15126	48 h	MFC	0.5 µg/mL (≈ 0.457 µM)
C#Cc1ccc(C=NNC(=O)c2ccc(COCC)cc2)c(O)c1	Cryptococcus neoformans	microbial growth, broth dilution	–	pH 7.4	MIC80	0.015 µg/mL (≈ 0.0465 µM)
N.N.[Cl][Pt][Cl]	OCI-LY19	cell growth or viability, ATP luminescence	–	10 µM, 72 h	inhibition	100%
